Assay results as given in ChEMBL document CHEMBL1932916, “A carbamate-based approach to primaquine prodrugs: antimalarial activity, chemical stability and enzymatic activation” (Bioorg Med Chem, 2012).
Calls of active or inactive are those of the source. No cut-off for these calls is given here.

Legend:
Liver [1] = test: Half life for prodrug activation in rat liver homogenate by HPLC analysis; assay type: tissue-based; conditions: in vitro
Summary of the method: (§1)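 Liver homogenate at 2 mg protein/mL in pH 7.4 PBS, 37 °C, with NADPH-generating system (glucose-6-phosphate 6.25 mM, NADP 1.25 mM, MgCl2 6 mM, G6PDH 2.5 U/mL). Substrates dissolved in PBS at initial 0.25–5.0 mM. HPLC followed substrate loss and primaquine formation. First-order k_liver determined in triplicate.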

Plasmodium berghei ANKA = test: Gametocytocidal activity against Plasmodium berghei ANKA 25R/10 infected in Balb/C mouse assessed as reduction in number of oocysts per mosquito at 15 mg/kg, ip after 2 hrs feed Anopheles stephensi mosquitoes for 2 hrs on compound treated animals measured after 10 days post feed by stereomicroscopy; assay type: functional, organism-based; design: dose 15 mg/kg
Summary of the method: (§2)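 Balb C mice infected ip with 10^7 P. berghei ANKA 25R/10-parasitised erythrocytes. At day 4, once gametocytes were seen on Giemsa films, mice were grouped (six per group). A single ip dose of 15 mg/kg was given, with saline-treated controls run separately for each compound. After 2 h, anaesthetised mice were fed to A. stephensi. Midgut oocysts counted at day 10 post-feed; reported as % infected mosquitoes and mean oocysts per mosquito.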

[2] = Dissociation constant, pKa of the compound; assay type: physicochemical
[3] = Alkaline hydrolysis of the compound assessed as rate constant by HPLC analysis; assay type: physicochemical
Summary of the method: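 Borate and NaOH buffers with 20% (v/v) acetonitrile, ionic strength 0.5 M (NaClO4), 37 °C. Alkyl carbamates followed by HPLC (RP-8 column, acetonitrile/water/KH2PO4 1 M 55:40:5) as substrate loss and primaquine formation; aliquots neutralised with HCl before injection; aryl carbamates by fixed-wavelength UV decay of substrate. Second-order constant k_OH.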

[4] = Gametocytocidal activity against Plasmodium berghei ANKA 25R/10 infected in Balb/C mouse assessed as infected mosquitoes at 15 mg/kg, ip after 2 hrs feed Anopheles stephensi mosquitoes for 2 hrs on compound treated animals measured after 10 days post feed by stereomicroscopy (reference value: 91%); assay type: functional; conditions: route intraperitoneal; summary of the method: as §2
Plasma [5] = test: Stability of the compound in 50% human plasma for 3 hrs by HPLC analysis; assay type: ADME, cell-free
Summary of the method: (§3)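 Pooled heparinised plasma from healthy donors, stored at -70 °C, diluted to 50% (v/v) with pH 7.4 isotonic phosphate buffer. Carbamate added from 10^-2 M stock, 37 °C. Aliquots quenched into acetonitrile, then HPLC quantitation of substrate, primaquine and, for aryl esters, phenol against standards. First-order k_plasma determined in triplicate.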

[6] = Octanol-phosphate buffer partition coefficient, log D of the compound at pH 7.4 after 30 mins by HPLC analysis; assay type: physicochemical
Summary of the method: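 1-Octanol and pH 7.4 phosphate buffer, mutually pre-saturated, 22 °C. Compound dissolved in octanol and the mixture shaken 30 min to equilibrium. Each phase assayed by HPLC, and D taken as the octanol/buffer peak-area ratio. Mean of three experiments.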

Liver [7] = test: Prodrug activation in rat liver homogenate assessed as rate constant by HPLC analysis; assay type: tissue-based; conditions: tissue homogenate; summary of the method: as §1
Liver [8] = test: Prodrug activation in rat liver homogenate assessed as primaquine release by HPLC analysis; assay type: tissue-based; conditions: tissue homogenate; summary of the method: as §1
Plasma [9] = test: Half life for prodrug activation in 50% human plasma by HPLC analysis; assay type: cell-free; summary of the method: as §3
Plasma [10] = test: Prodrug activation in 50% human plasma assessed as rate constant by HPLC analysis; assay type: cell-free; summary of the method: as §3
[11] = Half life in aqueous buffer pH 7.4 by HPLC analysis; assay type: physicochemical
Summary of the method: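 Non-enzymatic hydrolysis in pH 7.4 phosphate buffer, 20% (v/v) acetonitrile, 37 °C. Reaction followed by HPLC (RP-8 column, acetonitrile/water/KH2PO4 eluant) monitoring substrate loss and primaquine formation.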

[12] = Gametocytocidal activity against Plasmodium berghei ANKA 25R/10 infected in Balb/C mouse assessed as infected mosquitoes at 15 mg/kg, ip after 2 hrs feed Anopheles stephensi mosquitoes for 2 hrs on compound treated animals measured after 10 days post feed by stereomicroscopy (reference value: 80%); assay type: functional; conditions: route intraperitoneal; summary of the method: as §2
Plasma [13] = test: Prodrug activation in 50% human plasma preincubated with 20 mM DIFP by HPLC analysis; assay type: cell-free
Summary of the method: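 Same 50% human plasma incubation at 37 °C with HPLC monitoring, but plasma pre-incubated with 20 mM DIFP to inhibit serine cholinesterase before substrate addition.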

| t1/2 (Liver [1]) [h] | pKa [2] | Activity [3] | Stability (Plasma [5]) | logD at 0.5 h [6] | Drug metabolism (Liver [7]) [×10⁻² /hr] | Drug metabolism (Liver [8]) | t1/2 (Plasma [9]) [h] | Drug metabolism (Plasma [10]) | half-life [11] [h] | Drug metabolism (Plasma [13]) | Compound | Activity (Plasmodium berghei ANKA) | Activity [4] [%] | Activity [12] [%] |
| --- | --- | --- | --- | --- | --- | --- | --- | --- | --- | --- | --- | --- | --- | --- |
| 9.5 | 9.95 | 2.64 M⁻¹ s⁻¹ | – | 4.27 | 7.26 | – | 3.62 | 5.34 ×10⁻⁵ /s | 288 | – | COc1cc(NC(C)CCCNC(=O)Oc2ccccc2)c2ncccc2c1 (centres undefined) | Active | – | 65 |
| 10.3 | 10.2 | 9.1 ×10⁻¹ /M/s | – | 4.23 | 6.7 | – | 7.78 | 2.45 ×10⁻⁵ /s | > 720 | – | COc1ccc(OC(=O)NCCCC(C)Nc2cc(OC)cc3cccnc23)cc1 (centres undefined) | – | – | 74 |
| – | 7.14 | 2.4 ×10⁴ /M/s | – | 4.23 | – | – | 0.00267 | – | 0.035 | – | COc1cc(NC(C)CCCNC(=O)Oc2ccc([N+](=O)[O-])cc2)c2ncccc2c1 (centres undefined) | – | – | – |
| 11.8 | 9.38 | 7.17 M⁻¹ s⁻¹ | – | 4.44 | 5.85 | – | 0.638 | 3.06 ×10⁻⁴ /s | 96 | Not Active | COc1cc(NC(C)CCCNC(=O)Oc2ccc(Cl)cc2)c2ncccc2c1 (centres undefined) | – | – | – |

Second part, the compound before the results:

| Compound | t1/2 (Liver [1]) [h] | pKa [2] | Activity [3] | Stability (Plasma [5]) | logD at 0.5 h [6] | Drug metabolism (Liver [7]) [×10⁻² /hr] | Drug metabolism (Liver [8]) | t1/2 (Plasma [9]) [h] | Drug metabolism (Plasma [10]) | half-life [11] [h] | Drug metabolism (Plasma [13]) | Activity (Plasmodium berghei ANKA) | Activity [4] [%] | Activity [12] [%] |
| --- | --- | --- | --- | --- | --- | --- | --- | --- | --- | --- | --- | --- | --- | --- |
| CCOC(=O)NCCCC(C)Nc1cc(OC)cc2cccnc12 (centres undefined) | 15.1 | 15.9 | 9.34 ×10⁻⁷ /M/s | Stable | 3.02 | 4.56 | Not Active | – | – | – | – | Active | 19 | – |
| COc1cc(NC(C)CCCNC(=O)OCC(F)(F)F)c2ncccc2c1 (centres undefined) | 13.7 | 12.4 | 3.95 ×10⁻³ /M/s | Stable | 3.41 | 5.04 | Not Active | – | – | – | – | – | 72 | – |
| CCCCCCOC(=O)NCCCC(C)Nc1cc(OC)cc2cccnc12 (centres undefined) | 10.4 | – | 3.49 ×10⁻⁷ /M/s | Stable | 4.64 | 6.63 | Not Active | – | – | – | – | Active | 24 | – |
| CCOC(=O)COC(=O)NCCCC(C)Nc1cc(OC)cc2cccnc12 (centres undefined) | – | 12.9 | 2.5 M⁻¹ s⁻¹ | – | 3.09 | – | – | – | – | 240 | – | – | – | – |
| COc1cc(NC(C)CCCN)c2ncccc2c1 (centres undefined) [PRIMAQUINE] | – | – | – | – | – | – | – | – | – | – | – | Active | – | 3.9 |
